The record followed here is ChEMBL document CHEMBL1933058, “5-(2-amino-pyrimidin-4-yl)-1H-pyrrole and 2-(2-amino-pyrimidin-4-yl)-1,5,6,7-tetrahydro-pyrrolo[3,2-c]pyridin-4-one derivatives as new classes of selective and orally available Polo-like kinase 1 inhibitors” (Bioorg Med Chem Lett, 2012).

pIC50: −log10 of the molar value. The source made the active and inactive calls. No cut-off for these calls is given here. A value given as a limit tells only on which side of the number the result lay.

The target in one series is T1, Aurora kinase A (Homo sapiens, UniProt O14965).
T1 sequence (O14965 whole entry): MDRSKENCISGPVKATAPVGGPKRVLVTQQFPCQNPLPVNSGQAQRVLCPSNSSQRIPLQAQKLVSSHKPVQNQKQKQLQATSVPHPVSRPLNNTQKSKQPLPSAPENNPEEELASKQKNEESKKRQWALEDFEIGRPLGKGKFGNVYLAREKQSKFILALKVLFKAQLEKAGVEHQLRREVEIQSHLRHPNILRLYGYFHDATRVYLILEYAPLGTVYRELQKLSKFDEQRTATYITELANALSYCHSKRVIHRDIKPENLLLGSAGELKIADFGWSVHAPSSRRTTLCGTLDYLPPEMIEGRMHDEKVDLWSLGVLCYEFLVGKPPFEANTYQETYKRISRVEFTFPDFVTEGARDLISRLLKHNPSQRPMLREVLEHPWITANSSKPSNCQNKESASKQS
Nature of the series: Inhibition of Aurora-A.

The target of series [1] is Serine/threonine-protein kinase PLK3 (Homo sapiens, UniProt Q9H4B4). In words: Inhibition of PLK3.
Sequence of Serine/threonine-protein kinase PLK3 (Q9H4B4 whole entry): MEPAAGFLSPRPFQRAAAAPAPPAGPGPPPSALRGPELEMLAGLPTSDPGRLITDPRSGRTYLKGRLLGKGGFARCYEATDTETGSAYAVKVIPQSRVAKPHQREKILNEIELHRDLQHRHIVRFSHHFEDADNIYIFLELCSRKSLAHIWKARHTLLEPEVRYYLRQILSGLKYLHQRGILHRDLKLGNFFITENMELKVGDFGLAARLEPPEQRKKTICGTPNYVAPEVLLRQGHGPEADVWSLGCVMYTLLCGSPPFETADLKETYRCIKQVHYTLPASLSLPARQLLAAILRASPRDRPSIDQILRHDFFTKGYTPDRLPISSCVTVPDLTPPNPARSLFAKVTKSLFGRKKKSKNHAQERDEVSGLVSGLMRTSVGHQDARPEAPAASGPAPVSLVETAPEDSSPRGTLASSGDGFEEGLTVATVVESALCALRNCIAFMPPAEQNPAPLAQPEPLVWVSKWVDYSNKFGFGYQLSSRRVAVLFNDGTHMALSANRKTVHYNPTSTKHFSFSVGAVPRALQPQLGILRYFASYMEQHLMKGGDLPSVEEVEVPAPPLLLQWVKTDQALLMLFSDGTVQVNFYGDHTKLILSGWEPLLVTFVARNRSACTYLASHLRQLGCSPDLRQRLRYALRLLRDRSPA
Series [2] has as its system A2780. Nature of the series: Antiproliferative activity against human A2780 cells. Format: functional, cell-based.
In series [3] the target is Serine/threonine-protein kinase PLK1 (Homo sapiens, UniProt P53350). Nature of the series: Inhibition of PLK1.
Sequence of Serine/threonine-protein kinase PLK1 (P53350 whole entry): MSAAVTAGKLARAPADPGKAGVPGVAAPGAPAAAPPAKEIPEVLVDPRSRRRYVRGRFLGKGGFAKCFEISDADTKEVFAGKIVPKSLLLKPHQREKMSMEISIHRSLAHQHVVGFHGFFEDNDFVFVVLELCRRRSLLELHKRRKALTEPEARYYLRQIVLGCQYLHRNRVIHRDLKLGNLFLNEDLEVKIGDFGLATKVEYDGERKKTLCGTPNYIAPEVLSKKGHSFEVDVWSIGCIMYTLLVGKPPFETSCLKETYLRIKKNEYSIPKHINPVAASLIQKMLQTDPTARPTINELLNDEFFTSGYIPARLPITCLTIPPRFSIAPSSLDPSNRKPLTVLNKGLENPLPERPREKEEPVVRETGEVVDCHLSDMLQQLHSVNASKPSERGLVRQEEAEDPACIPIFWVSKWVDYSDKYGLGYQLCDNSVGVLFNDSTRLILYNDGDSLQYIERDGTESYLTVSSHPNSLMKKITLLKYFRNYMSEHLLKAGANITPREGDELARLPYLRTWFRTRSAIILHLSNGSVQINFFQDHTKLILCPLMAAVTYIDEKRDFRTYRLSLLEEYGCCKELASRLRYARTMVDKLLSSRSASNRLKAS
Series [4] has as its target Serine/threonine-protein kinase PLK2 (Homo sapiens, UniProt Q9NYY3). Nature of the series: Inhibition of PLK2.
The target of series [5] is Cyclin-dependent kinase 2/cyclin A (Homo sapiens, UniProt P24941). Nature of the series: Inhibition of CDK2/cyclin A. Format: protein-complex assay.
Series [6] is described as follows: Volume of distribution at steady state in Nu/Nu Balb Harlan mouse at 10 mg/kg, iv. Format: ADME, organism-based. Also on record: dose 10 mg/kg, route intravenous. Conditions: in vivo, read-out: Vdss.
The nature of series [7]: AUC (0 to infinity) in Nu/Nu Balb Harlan mouse at 10 mg/kg, po. Also on record: time infinity, dose 10 mg/kg, route oral. Format: ADME, organism-based. As to conditions: plasma.
The nature of series [8]: Oral bioavailability in Nu/Nu Balb Harlan mouse at 10 mg/kg. Format: ADME, organism-based. As to conditions: in vivo.
Series [9] in a line: AUC (0 to infinity) in Nu/Nu Balb Harlan mouse at 10 mg/kg, iv. More on the design: time infinity, dose 10 mg/kg, route intravenous. As to conditions: plasma. Format: ADME, organism-based. The gist of the method: (§1)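 Male Balb Nu/Nu mice (Harlan) received a single 10 mg/kg intravenous dose, n = 3 animals per study. Vehicle was either trifluoroacetate salt in dextrose or free base in 50% PEG 400/glucosate, depending on compound. Parameters were reported as mean ± standard deviation.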

Series [10] can be described thus: Clearance in Nu/Nu Balb Harlan mouse at 10 mg/kg, iv. Format: ADME, organism-based. More on the design: dose 10 mg/kg, route intravenous. Conditions: in vivo. The gist of the method:
as §1

Series [11] can be described thus: Terminal half life in Nu/Nu Balb Harlan mouse at 10 mg/kg, po. Format: ADME, organism-based. Also on record: dose 10 mg/kg, route oral. As to conditions: in vivo, read-out: beta t1/2 (converted).
The nature of series [12]: Half life in Nu/Nu Balb Harlan mouse at 10 mg/kg, iv. Format: ADME, organism-based. Also on record: dose 10 mg/kg, route intravenous. As to conditions: in vivo. The gist of the method: as §1
The nature of series [13]: Cmax in Nu/Nu Balb Harlan mouse at 10 mg/kg, po. Format: ADME, organism-based. More on the design: dose 10 mg/kg, route oral. As to conditions: in vivo.
For series [14], the system named is A2780. In words: Cell cycle arrest in human A2780 cells assessed as reduction of phospho Ser46 TCTP level at 0.05 to 5 uM after 1 hr by Western blotting analysis. Format: functional, cell-based. The gist of the method: (§2)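 A2780 cells got 1 h exposure at 0.05, 0.5 and 5 µM, with nocodazole-treated cells as comparator. Western blot was used to probe the PLK1 substrate marker pSer46 TCTP and the mitotic marker pSer10 histone H3.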

Series [15] relates to A2780. Nature of the series: Cell cycle arrest in human A2780 cells assessed as accumulation at G2/M phase at 0.05 to 5 uM after 24 hrs by FACS analysis. Format: functional, cell-based. The gist of the method: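 A2780 cells were exposed for 24 h to 0.05, 0.5 or 5 µM. Cell-cycle distribution was read by flow cytometry (FACS), scoring G2-M accumulation. Nocodazole-treated cells served as positive control.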
On the technique in general: A flow cytometer gives signals particle by particle.

For series [16], the system named is A2780. In words: Cell cycle arrest in human A2780 cells assessed as increase of phospho Ser10 histone H3 level after 24 hrs by Western blotting analysis. Format: functional, cell-based. The gist of the method: (§3)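 A2780 cells were treated for 24 h at 0.05, 0.5 and 5 µM, with nocodazole as positive control. Lysates were immunoblotted for pSer10 histone H3, pThr199 nucleophosmin, cyclin B1, cyclin A, PARP cleavage and caspase 3 activation.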
A general note: A western blot detects proteins with antibodies after separation by electrophoresis.

The subject of series [17] is A2780. In words: Induction of apoptosis in human A2780 cells assessed as PARP cleavage at 5 uM after 24 hrs by Western blotting analysis. Format: functional, cell-based. The gist of the method:
as §3

Series [18] deals with A2780. In words: Cell cycle arrest in human A2780 cells assessed as increase of phospho Ser10 histone H3 level at 0.05 to 5 uM after 1 hr by Western blotting analysis. Format: functional, cell-based. The gist of the method: as §2
Series [19] deals with A2780. Nature of the series: Cell cycle arrest in human A2780 cells assessed as induction of phospho Thr199 nucleophosmin level after 24 hrs by Western blotting analysis. Format: functional, cell-based. The gist of the method:
as §3

The subject of series [20] is A2780. Nature of the series: Induction of apoptosis in human A2780 cells assessed as caspase3 activation at 5 uM after 24 hrs by Western blotting analysis. Format: functional, cell-based. The gist of the method:
as §3

Sequence of Serine/threonine-protein kinase PLK2 (Q9NYY3 whole entry): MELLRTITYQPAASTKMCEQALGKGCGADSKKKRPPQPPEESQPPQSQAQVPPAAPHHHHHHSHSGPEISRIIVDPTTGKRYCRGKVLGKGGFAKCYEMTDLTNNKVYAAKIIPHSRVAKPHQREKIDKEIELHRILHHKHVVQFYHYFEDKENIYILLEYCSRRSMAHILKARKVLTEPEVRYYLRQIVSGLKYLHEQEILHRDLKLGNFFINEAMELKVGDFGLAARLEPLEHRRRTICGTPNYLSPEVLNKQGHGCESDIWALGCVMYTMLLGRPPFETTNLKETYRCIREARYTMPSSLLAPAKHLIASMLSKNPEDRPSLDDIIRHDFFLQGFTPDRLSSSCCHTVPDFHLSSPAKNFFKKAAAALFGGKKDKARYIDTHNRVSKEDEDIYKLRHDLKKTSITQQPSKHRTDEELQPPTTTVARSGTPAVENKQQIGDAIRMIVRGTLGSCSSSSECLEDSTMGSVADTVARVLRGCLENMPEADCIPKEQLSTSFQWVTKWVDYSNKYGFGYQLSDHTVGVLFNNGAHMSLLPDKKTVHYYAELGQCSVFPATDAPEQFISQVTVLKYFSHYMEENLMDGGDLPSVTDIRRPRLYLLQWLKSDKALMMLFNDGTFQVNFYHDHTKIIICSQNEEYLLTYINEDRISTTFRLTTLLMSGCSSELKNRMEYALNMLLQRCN

As to `CN1CCN(c2ccc(OC(F)(F)F)c(Nc3nccc(-c4cc5c(n4CCO)CCNC5=O)n3)c2)CC1`, the pIC50 at Aurora kinase A is less than 5.00; in series [1], less than 5.00; in the series on A2780 [2] it was 6.14; in [3], 6.99; in series [4] it was less than 5.00; in series [5], less than 5.00.
Regarding `CN1CCN(c2ccc(OC(F)(F)F)c(Nc3nccc(-c4cc5c(n4C)CCN(C(=O)OC(C)(C)C)C5=O)n3)c2)CC1`, the pIC50 is less than 5.00 against Aurora kinase A; less than 5.00 in [1]; 6.75 in the series on A2780 [2]; 6.09 in series [3]; less than 5.00 in series [4]; less than 5.00 in [5].
In the case of `CN1CCN(c2ccc(OC(F)(F)F)c(Nc3nccc(-c4cc(C(N)=O)cn4C)n3)c2)CC1.O=C(O)C(F)(F)F`, the Vd in series [6] is 2.5 L/kg. Also, the AUC(0-inf) in series [7] is 1.92 µM·h; in series [9], 5.41 µM·h. For the same molecule, the bioavailability in series [8] amounted to 36%. The clearance in series [10] was determined as 74.7 mL/min/kg. Moreover, the results for the half-life in series [11] and in [12] were 1.7 h and 0.65 h, respectively. The same molecule had a Cmax in series [13] of 760 nM.
Turning to `CN1CCN(c2ccc(OC(F)(F)F)c(Nc3nccc(-c4cc(C(N)=O)cn4C)n3)c2)CC1`, the outcome in the series on A2780 [14], in the series with A2780 [15], in the series on A2780 [17], in the series with A2780 [18] and in the series on A2780 [20] was Active. The Activity result with A2780 [16] and in the series on A2780 [19] was “Dose-dependent effect” in each case.
In the case of `Nc1nccc(-c2cc3c([nH]2)CCNC3=O)n1`, the pIC50 on Aurora kinase A was less than 5.00; in the series with A2780 [2], 5.82; in series [3], 5.95; in [5], 6.66.
For `CN1CCN(c2ccc(OC(F)(F)F)c(Nc3nccc(-c4cc5c(n4CC(F)(F)F)CCNC5=O)n3)c2)CC1`, the negative logarithm of the IC50 (pIC50) is less than 5.00 against Aurora kinase A; less than 5.00 in series [1]; 7.21 in the series with A2780 [2]; 7.55 in [3]; less than 5.00 in series [4]; less than 5.00 in series [5].
As to `NC(=O)c1c[nH]c(-c2ccnc(N)n2)c1`, the pIC50 (against Aurora kinase A; in series [3]; in series [5]) was less than 5.00 in each case.
Consider `CN1CCN(c2ccc(OC(F)(F)F)c(Nc3nccc(-c4cc(C(N)=O)cn4CCOC4CCCCO4)n3)c2)CC1` (stereo not given), for which the pIC50 was less than 5.00 against Aurora kinase A; less than 5.00 in series [1]; 5.17 in the series on A2780 [2]; 6.57 in series [3]; less than 5.00 in series [4]; less than 5.00 in series [5].
On to `Cn1cc(C(N)=O)cc1-c1ccnc(Nc2cc(N3CCN(C(=O)OC(C)(C)C)CC3)ccc2OC(F)(F)F)n1`, for which the pIC50 on Aurora kinase A is less than 5.00; in [1] it was less than 5.00; with A2780 [2] it was 5.35; in series [3] it was less than 5.00; in series [4], less than 5.00; in [5] it was less than 5.00.
For `Cn1cc(C(N)=O)cc1-c1ccnc(Nc2cc(N3CCNCC3)ccc2OC(F)(F)F)n1`, the pIC50 against Aurora kinase A is less than 5.00; in series [1], less than 5.00; in the series on A2780 [2], 6.21; in series [3], 7.74; in [4], less than 5.00; in [5], less than 5.00.
Take `CN1CCN(c2ccc(OC(F)(F)F)c(Nc3nccc(-c4cc(C(N)=O)cn4CCO)n3)c2)CC1`: the pIC50 against Aurora kinase A was less than 5.00; in series [1] it was less than 5.00; with A2780 [2] it was 5.60; in [3], 6.82; in [4] it was less than 5.00; in [5], less than 5.00.
Take `CN1CCN(c2ccc(OC(F)(F)F)c(Nc3nccc(-c4cc(C(N)=O)cn4CC(F)(F)F)n3)c2)CC1`: the pIC50 against Aurora kinase A is less than 5.00; in series [1] it was less than 5.00; with A2780 [2], 6.96; in [3] it was 7.74; in series [4], less than 5.00; in series [5] it was less than 5.00.

What is called pIC50 is the negative decadic logarithm of the IC50, by convention in mol/L. A low value points to a high IC50. The term AUC(0-inf) denotes the area under the concentration-time curve extrapolated to infinity. One may read the bioavailability as the share of a dose that reaches the circulation, judged against a reference dose that is usually intravenous. By clearance is commonly meant the volume of plasma or blood freed of the substance per unit of time. Low values mean a low capacity for elimination, high ones a high capacity for elimination. One may read the Cmax as the maximum level reached in the sampled fluid or tissue.
